Assay [1] concerns Plasmodium falciparum. Briefly: In vitro antimalarial activity against Plasmodium falciparum. Format: functional, organism-based. The gist of the method: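 P. falciparum clone D6 (Sierra Leone strain) grown in human O+ erythrocytes, 1% erythrocyte suspension, starting parasitemia about 0.5%. Analogues dissolved in culture medium and filter-sterilized. After 24 h of exposure, [3H]hypoxanthine (1 µCi) was added and its incorporation measured after a further 18-24 h. IC50 is the concentration (µM) inhibiting incorporation by 50%.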

Assay [2] concerns Plasmodium berghei. Briefly: In vivo antimalarial activity against Plasmodium berghei infected mice (Mus musculus) as cures surviving after 4 months. The assay is classed as functional. The gist of the method: (§1)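 Standard 4-day suppression test: mice in groups of five infected intravenously with P. berghei; treatment began about 4-6 h after infection. Co-treatment with DFMO as 2% solution in drinking water for four nights, plus analogue given intraperitoneally three times daily (8:30, 12:30, 16:30) on three consecutive days. Cure means survival beyond 4 months with parasite-free Giemsa-stained blood smears on periodic examination.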

The test system of assay [3] is Plasmodium berghei. Briefly: In vivo antimalarial activity against Plasmodium berghei in mice (Mus musculus) as maximum dose tolerated. Format: functional. The gist of the method:
(§2)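 Peters 4-day suppression test, mice in groups of five, P. berghei given intravenously. DFMO 2% in drinking water for four nights (Mon-Thu), starting about 4-6 h after infection. Analogues given intraperitoneally at 8:30, 12:30 and 16:30 on three consecutive days (Tue-Thu). Dose reported as highest tolerated, highest tested, or giving maximum response. Cures judged as survival beyond 4 months with parasite-free Giemsa blood smears.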

Assay [4] relates to Plasmodium berghei. The assay is described as follows: In vivo antimalarial activity against Plasmodium berghei in mice (Mus musculus) as maximum dose tested. Format: functional. The gist of the method:
as §2

Assay [5] relates to Plasmodium berghei. The assay is described as follows: In vivo antimalarial activity against Plasmodium berghei in mice (Mus musculus) as dose required for Emax. Format: functional. The gist of the method:
as §2

Assay [6] concerns Plasmodium berghei. Briefly: In vivo antimalarial activity as increased survival (%max) against Plasmodium berghei in mice (Mus musculus). Format: functional. A digest of the protocol: as §1

The structures appear in SMILES notation.

`Cl.Cl.Cl.Cl.Clc1ccc(CNCCCNCCCCCCCCNCCCNCc2ccc(Cl)cc2)cc1`: the IC50 (commonly the concentration that inhibits the measured activity by half) in assay [1] was determined as 0.5 µM. The same compound displayed a Cured in assay [2] of 60%. Further, the Dose in assay [3] was 3 mg/kg.

The compound `c1ccc(NCCCNCCCCCCCNCCCNc2ccccc2)cc1` registered an IC50 in assay [1] of 0.5 µM.

As for `Cl.Cl.Cl.Cl.c1ccc(CNCCCNCCCCCCNCCCNCc2ccccc2)cc1`, the Dose in assay [4] turned out to be 30 mg/kg. This compound also had an IC50 in assay [1] of 5.3 µM.

Regarding `NCCCNCCCCCCCCNCCCN`, the IC50 in assay [1] came to 1800 µM.

In turn, `CS(=O)(=O)c1ccc(CNCCCNCCCCCCCNCCCNCc2ccc(S(C)(=O)=O)cc2)cc1` returned an IC50 in assay [1] of 86 µM.

In turn, `c1cc(CNCCCNCCCCCCCNCCCNCc2ccsc2)cs1` returned an IC50 in assay [1] of 3.9 µM.

Turning to `NCCCNCCCCCCCCNCCCNCc1ccccc1`, the IC50 in assay [1] worked out at 64 µM.

Consider `c1ccc(CNCCCCNCCCCCCCNCCCCNCc2ccccc2)cc1`, for which, in assay [1], the IC50 came to 3.2 µM.

The compound `Cl.Cl.Cl.Cl.c1ccc(CNCCCNCCCCCCCCCNCCCNCc2ccccc2)cc1` had a Dose in assay [5] of 10 mg/kg. This compound gave an IC50 in assay [1] of 0.7 µM. This compound also came in with a Cured in assay [2] of 60%.

Turning to `Cl.Cl.Cl.Cl.c1ccc(CNCCNCCCCCCCCNCCNCc2ccccc2)cc1`, the Max increase in assay [6] amounted to 45%. In assay [4], this compound returned a Dose of 30 mg/kg. In assay [1], this compound returned an IC50 of 0.3 µM.

In assay [1], `CC(N)CCNCCCCCCCNCCC(C)N` (stereo unspecified) came in with an IC50 above 20 µM.

`c1ccc(CNCCNCCCCCCCNCCNCc2ccccc2)cc1` displayed an IC50 in assay [1] of 1.4 µM.

With `COc1ccc(CNCCCNCCCCCCCNCCCNCc2ccc(OC)cc2)cc1`, in assay [1], the IC50 is 2.5 µM.

As for `c1ccc(CNCCNCCCCCCNCCNCc2ccccc2)cc1`, in assay [1], the IC50 amounted to 4.5 µM.

In assay [1], `COc1ccc(CNCCCNCCCCCCCCNCCCNCc2ccc(OC)cc2)cc1` showed an IC50 of 1.3 µM.

`c1ccc(CCNCCCNCCCCCCCNCCCNCCc2ccccc2)cc1` returned an IC50 in assay [1] of 1.9 µM.

Regarding `Cl.Cl.Cl.Cl.c1ccc(CNCCCNCCCCCCCNCCCNCc2ccccc2)cc1`, the Dose in assay [5] was 15 mg/kg. For the same compound, 3 µM corresponded to half-maximal inhibition in assay [1] (IC50). The compound further displayed a Cured in assay [2] of 100%.

In assay [6], `Cl.Cl.Cl.Cl.c1ccc(CNCCCNCCCCCNCCCNCc2ccccc2)cc1` displayed a Max increase of 30%. The compound further returned a Dose in assay [4] of 30 mg/kg. In assay [1], this compound displayed an IC50 of 6.7 µM.

`Clc1ccc(CNCCCNCCCCCCCNCCCNCc2ccc(Cl)cc2)cc1`: in assay [1], half-maximal inhibition (IC50) was put at 1.4 µM.

In assay [1], `Oc1ccc(CNCCCNCCCCCCCCNCCCNCc2ccc(O)cc2)cc1` gave an IC50 of 5.7 µM.

In turn, `C(CCCNCCCNCC1CCCCC1)CCCNCCCNCC1CCCCC1` displayed an IC50 in assay [1] of 1.8 µM.

Take `CCCCNCCCNCCCCCCCCNCCCNCCCC`: inhibition in assay [1] was half-maximal at 30 µM (IC50).

For `c1ccc2c(CNCCCNCCCCCCCCNCCCNCc3cccc4ccccc34)cccc2c1`, in assay [1], the IC50 was found to be 0.34 µM.

Compound `CC(NCCCNCCCCCCCNCCCNC(C)c1ccccc1)c1ccccc1` (stereo unspecified) registered an IC50 in assay [1] of 4.8 µM.

Turning to `CS(=O)(=O)c1ccc(CNCCCNCCCCCCCCNCCCNCc2ccc(S(C)(=O)=O)cc2)cc1`, inhibition in assay [1] was half-maximal at 20 µM (IC50).

Consider `CCc1ccc(CNCCCNCCCCCCCNCCCNCc2ccc(CC)cc2)cc1.Cl.Cl.Cl.Cl`, for which the Dose in assay [4] was 30 mg/kg. The same compound registered an IC50 in assay [1] of 1.8 µM.

As for `CCc1ccc(CNCCCNCCCCCCCCNCCCNCc2ccc(CC)cc2)cc1`, half-maximal inhibition in assay [1] (IC50) was put at 1.4 µM.

`c1csc(CNCCCNCCCCCCCNCCCNCc2cccs2)c1` showed an IC50 in assay [1] of 4.5 µM.

Regarding `c1ccc(CNCCCCNCCCCCCCCNCCCCNCc2ccccc2)cc1`, in assay [1], the concentration for half-maximal inhibition (IC50) is 5.3 µM.

On to `Cl.Cl.Cl.Cl.c1ccc(CNCCCNCCCCNCCCNCc2ccccc2)cc1`, for which the Max increase in assay [6] turned out to be 30%. The compound further had a Dose in assay [4] of 30 mg/kg. Besides, in assay [1], the IC50 is 14 µM.

`NCCCNCCCCCCCNCCCNCc1ccccc1`: half-maximal inhibition in assay [1] (IC50) was put at 330 µM.

Compound `CSc1ccc(CNCCCNCCCCCCCNCCCNCc2ccc(SC)cc2)cc1` had an IC50 in assay [1] of 3 µM.

On to `c1ccc(CNCCNCCCCCCCCCCNCCNCc2ccccc2)cc1`, for which the IC50 in assay [1] came out at 0.3 µM.

With `CC(CCNCCCCCCCNCCC(C)NCc1ccccc1)NCc1ccccc1.Cl.Cl.Cl.Cl` (stereo unspecified), in assay [4], the Dose is 100 mg/kg. In assay [1], the midpoint of inhibition, the IC50, lay at 2.6 µM.

In assay [1], `CSc1ccc(CNCCCNCCCCCCCCNCCCNCc2ccc(SC)cc2)cc1` displayed an IC50 of 0.6 µM.

In assay [5], `Cl.Cl.Cl.Cl.c1ccc(CNCCCNCCCCCCCCNCCCNCc2ccccc2)cc1` registered a Dose of 10 mg/kg. For the same compound, 0.8 µM corresponded to half-maximal inhibition in assay [1] (IC50). The same compound had a Cured in assay [2] of 80%.

In assay [1], `Cl.Cl.Cl.Cl.c1ccc(CNCCCNCCCCCCCCCCNCCCNCc2ccccc2)cc1` registered an IC50 of 0.5 µM. For the same compound, in assay [2], the Cured was 40%. This compound also had a Dose in assay [3] of 3 mg/kg.

In the case of `NCCCNCCCCCCCNCCCN`, in assay [1], half-maximal inhibition (IC50) required 4300 µM.

With `c1ccc(CCCNCCCNCCCCCCCNCCCNCCCc2ccccc2)cc1`, it took 0.3 µM to reach half-maximal inhibition in assay [1] (IC50).

Compound `Cl.Cl.Cl.Cl.c1ccc(CNCCCNCCCCCCCCCCCCNCCCNCc2ccccc2)cc1` displayed an IC50 in assay [1] of 0.2 µM. The compound also displayed a Dose in assay [3] of 10 mg/kg.

`Oc1ccc(CNCCCNCCCCCCCNCCCNCc2ccc(O)cc2)cc1` returned an IC50 in assay [1] of 27 µM.

Values taken from ChEMBL document CHEMBL1125840, “Antimalarial polyamine analogues” (J Med Chem, 1991).
